{
  "source": "ChEMBL document CHEMBL1123185",
  "about": "“Organic phosphorus compounds. 1. 4-(Benzothiazol-2-yl)benzylphosphonate as potent calcium antagonistic vasodilator” (J Med Chem, 1986)",
  "key": {"[1]": {"species_on_record": "Cavia porcellus", "assay": "Maximum increase in coronary flow in isolated guinea pig heart at a dose of 10 ug.", "format": "functional", "how_it_was_run": "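Langendorff-perfused isolated guinea pig heart with oxygenated (95% O2/5% CO2) Krebs-Henseleit fluid at 34 ± 1 °C and 60 cm H2O perfusion pressure. Compound dissolved in propylene glycol at 100 µg/mL and infused at 0.1 mL/min. Coronary flow recorded by electromagnetic flow meter before and after infusion, expressed as percent gain. Mean ± SE of five experiments.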"}, "[2]": {"species_on_record": "Cavia porcellus", "assay": "Effect on maximum increase in coronary flow in isolated guinea pig heart at a dose of 10 (ug/heart); Inactive", "format": "functional"}, "[3]": {"test_system": "Canis familiaris", "assay": "Change in the heart rate and hypotensive action was measured in dogs at 10 mg/kg dose, 120 min after id administration", "format": "functional, Canis lupus familiaris", "details": "route intraduodenal", "how_it_was_run": "(§1)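 Dogs of 12-22 kg were anesthetized with pentobarbital sodium (35 mg/kg ip), given supportive respiration, and opened by left thoracotomy at the fourth intercostal space. Compound was suspended in 0.5% CMC (10 mg/mL) and given intraduodenally via cannula at 10 mg/kg. Blood pressure was taken by carotid cannula and pressure transducer, and heart rate from the ECG. Values are mean ± SE, six experiments.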"}, "[4]": {"test_system": "Canis familiaris", "assay": "Change in the mean blood pressure and hypotensive action was measured in dogs at 10 mg/kg dose, 5 min after id administration", "format": "functional, Canis lupus familiaris", "details": "route intraduodenal", "how_it_was_run": "as §1"}, "[5]": {"test_system": "Canis familiaris", "assay": "Change in the heart rate and hypotensive action was measured in dogs at 10 mg/kg dose, 5 min after id administration", "format": "functional, Canis lupus familiaris", "details": "route intraduodenal", "how_it_was_run": "as §1"}, "[6]": {"test_system": "Canis familiaris", "assay": "Change in the heart rate and hypotensive action was measured in dogs at 10 mg/kg dose, 60 min after id administration", "format": "functional, Canis lupus familiaris", "details": "route intraduodenal", "how_it_was_run": "as §1"}, "[7]": {"test_system": "Canis familiaris", "assay": "Change in the mean blood pressure and hypotensive action was measured in dogs at 10 mg/kg dose, 30 min after id administration", "format": "functional, Canis lupus familiaris", "details": "route intraduodenal", "how_it_was_run": "as §1"}, "[8]": {"test_system": "Canis familiaris", "assay": "Compound was tested for max increase in blood flow through cicumflex branch of left coronary artery, 120 min after administration", "format": "functional, Canis lupus familiaris", "how_it_was_run": "(§2)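 Anesthetized dogs (12-22 kg; pentobarbital sodium 35 mg/kg ip, supportive respiration) underwent left thoracotomy at the fourth intercostal space. Flow in the left coronary artery branch was recorded with an electromagnetic flow meter and expressed as percent increase. Compound in 0.5% CMC (10 mg/mL) was given intraduodenally at 10 mg/kg. Values are mean ± SE, six experiments.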"}, "[9]": {"species_on_record": "Cavia porcellus", "assay": "pA2 was measured as Calcium antagonistic activity"}, "[10]": {"test_system": "Canis familiaris", "assay": "Compound was tested for max increase in blood flow through circumflex branch of left coronary artery, 5 min after administration", "format": "functional, Canis lupus familiaris", "how_it_was_run": "as §2"}, "[11]": {"test_system": "Canis familiaris", "assay": "Change in the heart rate and hypotensive action was measured in dogs at 10 mg/kg dose, 30 min after id administration", "format": "functional, Canis lupus familiaris", "details": "route intraduodenal", "how_it_was_run": "as §1"}, "[12]": {"test_system": "Canis familiaris", "assay": "Change in the mean blood pressure and hypotensive action was measured in dogs at 10 mg/kg dose, 60 min after id administration", "format": "functional, Canis lupus familiaris", "details": "route intraduodenal", "how_it_was_run": "as §1"}, "[13]": {"test_system": "Canis familiaris", "assay": "Compound was tested for max increase in blood flow through cicumflex branch of left coronary artery, 30 min after administration", "format": "functional, Canis lupus familiaris", "how_it_was_run": "as §2"}, "[14]": {"test_system": "Canis familiaris", "assay": "Change in the mean blood pressure and hypotensive action was measured in dogs at 10 mg/kg dose, 120 min after id administration", "format": "functional, Canis lupus familiaris", "details": "route intraduodenal", "how_it_was_run": "as §1"}, "[15]": {"test_system": "Canis familiaris", "assay": "Compound was tested for max increase in blood flow through cicumflex branch of left coronary artery, 60 min after administration", "format": "functional, Canis lupus familiaris", "how_it_was_run": "as §2"}, "[16]": {"test_system": "Canis familiaris", "assay": "Compound was tested for max increase in blood flow through cicumflex branch of left coronary artery, 5 min after administration", "format": "functional, Canis lupus familiaris", "how_it_was_run": "as §2"}},
  "note": "Calls of active or inactive are those of the source. The calls are words filed in the database; no cut-off is given here.",
  "data": [
    {"molecule": "CCOP(=O)(Cc1ccc(-c2nc3cc(O)ccc3s2)cc1)OCC", "values": [
      {"measurement": "Increase", "setting": "[1]", "result": 49, "unit": "%"}
    ]},
    {"molecule": "CCOP(=O)(Cc1ccc(-c2nc3ccc(N)cc3s2)cc1)OCC.Cl", "values": [
      {"measurement": "Increase", "setting": "[1]", "result": 50, "unit": "%"}
    ]},
    {"molecule": "CCOP(=O)(Cc1ccc(-c2nc3ccc([N+](=O)[O-])cc3s2)cc1)OCC", "values": [
      {"measurement": "Increase", "setting": "[2]", "result": "inactive"}
    ]},
    {"molecule": "CCOP(=O)(Cc1ccc(-c2nc3ccc(O)cc3s2)cc1)OCC", "values": [
      {"measurement": "Increase", "setting": "[1]", "result": 63.3, "unit": "%"}
    ]},
    {"molecule": "CCOP(=O)(Cc1ccc(-c2nc3ccc(NC(C)=O)cc3s2)cc1)OCC", "values": [
      {"measurement": "Increase", "setting": "[1]", "result": 48.7, "unit": "%"}
    ]},
    {"molecule": "CCOP(=O)(Cc1ccc(-c2nc3cccc(O)c3s2)cc1)OCC", "values": [
      {"measurement": "Increase", "setting": "[1]", "result": 20.6, "unit": "%"}
    ]},
    {"molecule": "CCCCOP(=O)(Cc1ccc(-c2nc3ccccc3s2)cc1)OCCCC", "values": [
      {"measurement": "Increase", "setting": "[1]", "result": 37.3, "unit": "%"}
    ]},
    {"molecule": "CCOP(=O)(Cc1ccc(-c2nc3ccc(Cl)cc3s2)cc1)OCC", "values": [
      {"measurement": "Increase", "setting": "[1]", "result": 54.6, "unit": "%"}
    ]},
    {"molecule": "CCOP(=O)(Cc1ccc(-c2nc3ccc(OC)cc3s2)cc1)OCC", "values": [
      {"measurement": "Increase", "setting": "[1]", "result": 20.1, "unit": "%"}
    ]},
    {"molecule": "CCOP(=O)(Cc1ccc(-c2nc3cccc(OC(C)=O)c3s2)cc1)OCC", "values": [
      {"measurement": "Increase", "setting": "[1]", "result": 71.7, "unit": "%"}
    ]},
    {"molecule": "O=P(O)(O)Cc1ccc(-c2nc3ccccc3s2)cc1", "values": [
      {"measurement": "Increase", "setting": "[2]", "result": "inactive"}
    ]},
    {"molecule": "CCOP(=O)(Cc1ccc(-c2nc3ccccc3s2)cc1)OCC", "note": "[FOSTEDIL]", "values": [
      {"measurement": "Change", "setting": "[3]", "result": -18.7, "unit": "beats min-1"},
      {"measurement": "Change", "setting": "[4]", "result": -13.4, "unit": "mmHg"},
      {"measurement": "Change", "setting": "[5]", "result": -6.9, "unit": "beats min-1"},
      {"measurement": "Change", "setting": "[6]", "result": -20.8, "unit": "beats min-1"},
      {"measurement": "Change", "setting": "[7]", "result": -9.7, "unit": "mmHg"},
      {"measurement": "Increase", "setting": "[8]", "result": 91.8, "unit": "%"},
      {"measurement": "Kb", "setting": "[9]", "result": 120, "unit": "nM"},
      {"measurement": "Increase", "setting": "[10]", "result": 28.2, "unit": "%"},
      {"measurement": "Change", "setting": "[11]", "result": -18.3, "unit": "beats min-1"},
      {"measurement": "Change", "setting": "[12]", "result": -12, "unit": "mmHg"},
      {"measurement": "Increase", "setting": "[1]", "result": 79.9, "unit": "%"},
      {"measurement": "Increase", "setting": "[13]", "result": 65.2, "unit": "%"},
      {"measurement": "Change", "setting": "[14]", "result": -13.3, "unit": "mmHg"},
      {"measurement": "Increase", "setting": "[15]", "result": 87.5, "unit": "%"}
    ]},
    {"molecule": "CCOP(=O)(Cc1ccc(-c2nc3ccc(OC(C)=O)cc3s2)cc1)OCC", "values": [
      {"measurement": "Increase", "setting": "[1]", "result": 56.7, "unit": "%"}
    ]},
    {"molecule": "COc1ccc(Cc2nccc3cc(OC)c(OC)cc23)cc1OC.Cl", "note": "[PAPAVERINE HYDROCHLORIDE]", "values": [
      {"measurement": "Increase", "setting": "[1]", "result": 55.8, "unit": "%"}
    ]},
    {"molecule": "CC(C)OP(=O)(Cc1ccc(-c2nc3ccccc3s2)cc1)OC(C)C", "values": [
      {"measurement": "Increase", "setting": "[1]", "result": 75.6, "unit": "%"}
    ]},
    {"molecule": "CCCOP(=O)(Cc1ccc(-c2nc3ccccc3s2)cc1)OCCC", "values": [
      {"measurement": "Increase", "setting": "[1]", "result": 62.4, "unit": "%"}
    ]},
    {"molecule": "CCOP(=O)(Cc1ccc(-c2nc3ccc(C)cc3s2)cc1)OCC", "values": [
      {"measurement": "Increase", "setting": "[1]", "result": 31.3, "unit": "%"}
    ]},
    {"molecule": "COc1ccc([C@@H]2Sc3ccccc3N(CCN(C)C)C(=O)[C@@H]2OC(C)=O)cc1.Cl", "note": "[DILTIAZEM HYDROCHLORIDE]", "values": [
      {"measurement": "Change", "setting": "[3]", "result": -27.2, "unit": "beats min-1"},
      {"measurement": "Change", "setting": "[4]", "result": -2.7, "unit": "mmHg"},
      {"measurement": "Change", "setting": "[5]", "result": 3.2, "unit": "beats min-1"},
      {"measurement": "Change", "setting": "[6]", "result": -29.2, "unit": "beats min-1"},
      {"measurement": "Change", "setting": "[7]", "result": -10.7, "unit": "mmHg"},
      {"measurement": "Increase", "setting": "[8]", "result": 74.6, "unit": "%"},
      {"measurement": "Kb", "setting": "[9]", "result": 417, "unit": "nM"},
      {"measurement": "Change", "setting": "[11]", "result": -19.7, "unit": "beats min-1"},
      {"measurement": "Change", "setting": "[12]", "result": -13.8, "unit": "mmHg"},
      {"measurement": "Increase", "setting": "[1]", "result": 63.9, "unit": "%"},
      {"measurement": "Increase", "setting": "[16]", "result": 6.5, "unit": "%"},
      {"measurement": "Increase", "setting": "[13]", "result": 85.5, "unit": "%"},
      {"measurement": "Change", "setting": "[14]", "result": -14.5, "unit": "mmHg"},
      {"measurement": "Increase", "setting": "[15]", "result": 89.4, "unit": "%"}
    ]},
    {"molecule": "Cc1ccc(-c2nc3ccccc3s2)cc1", "values": [
      {"measurement": "Increase", "setting": "[2]", "result": "inactive"}
    ]},
    {"molecule": "CCOC(=O)Cc1ccc(-c2nc3ccccc3s2)cc1", "values": [
      {"measurement": "Increase", "setting": "[2]", "result": "inactive"}
    ]},
    {"molecule": "CCOP(=O)(Cc1ccc(-c2nc3cc(OC(C)=O)ccc3s2)cc1)OCC", "values": [
      {"measurement": "Increase", "setting": "[1]", "result": 23.2, "unit": "%"}
    ]},
    {"molecule": "COP(=O)(Cc1ccc(-c2nc3ccccc3s2)cc1)OC", "values": [
      {"measurement": "Increase", "setting": "[1]", "result": 34.8, "unit": "%"}
    ]}
  ]
}
